From ChEMBL document CHEMBL4130635, “2,4-Diaminoquinazolines as Dual Toll-like Receptor (TLR) 7/8 Modulators for the Treatment of Hepatitis B Virus” (J Med Chem, 2018)
Calls of active or inactive are those of the source. No cut-off for these calls is given here.

Assays:
[1] = molecular target: TLR7 and TLR8 (Homo sapiens) (UniProt Q9NYK1+Q9NR97); assay: Agonist activity at TLR7/8 in human PBMCs co-cultured with primary human hepatocytes infected with HBV genotype C for 12 days assessed as increase in MIP-1beta levels up to 5 uM measured after 42 days
[2] = Cytotoxicity against HEK293 cells assessed as reduction in cell viability after 6 hrs by ATP lite assay; format: cell-based; details: human
[3] = Intrinsic clearance in human liver microsomes assessed per mg protein at 1 uM up to 60 mins; format: ADME, microsome; details: read-out: CLH
[4] = system: Cynomolgus monkey; assay: Upregulation of Tlr8 expression in cynomolgus monkey plasma at 1 to 30 mg/kg, po after 24 hrs by Fluidigm RT-qPCR analysis; format: functional, organism-based; details: Macaca fascicularis
[5] = system: Cynomolgus monkey; assay: Activation of monocytes in cynomolgus monkey plasma assessed as upregulation of IL1Ra levels at 9 mg/kg, po after 24 hrs by Luminex assay (reference value: 320 pg/ml); format: functional, Macaca fascicularis
[6] = system: Cynomolgus monkey; assay: Induction of ISG response in cynomolgus monkey plasma assessed as upregulation of Isg15 mRNA expression at 1 mg/kg, po after 24 hrs by Fluidigm RT-qPCR analysis (reference value: 1); format: functional, Macaca fascicularis
Method in brief: (§1)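 Cynomolgus monkeys, single oral doses of 1, 3, 9 and 30 mg/kg with a planned 2-week wash-out between doses. Systemic ISG (ISG15, Mx1, OAS1) mRNA was measured by Fluidigm RT-qPCR at 1, 2, 4, 8 and 24 h postdose.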

[7] = system: Cynomolgus monkey; assay: Activation of monocytes in cynomolgus monkey plasma assessed as upregulation of IL1Ra levels at 30 mg/kg, po after 24 hrs by Luminex assay (reference value: 320 pg/ml); format: functional, Macaca fascicularis
[8] = system: Plasma; assay: Upregulation of IP-10 mRNA expression levels in C57BL/6J mouse plasma at 10 mg/kg, po by RT-qPCR analysis (reference value: 1); format: functional
[9] = system: Liver; assay: Anti-inflammatory activity in C57BL/6J mouse liver assessed as IL-10 levels at 1 mg/kg, po by multiplex assay (reference value: 2 pg/g); format: functional
Method in brief: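 Mice (C57BL/6) got a single oral dose of 0.3–30 mg/kg in 20% HP-β-CD, in groups of 15. Three per group were sacrificed at 0.5, 1, 2, 4 or 7 h, and liver cytokines were measured by multiplex. Values were rounded to the nearest multiple of 5.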

[10] = system: Cynomolgus monkey; assay: Toxicity in cynomolgus monkey assessed as change in body temperature up to 30 mg/kg, po; format: organism-based, Macaca fascicularis; details: in vivo
[11] = Cmax in C57BL/6J mouse liver at 3 mg/kg, po by LC-MS analysis; format: ADME, organism-based; parameters: dose 3 mg/kg, route oral
Method in brief: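 Healthy C57BL/6 mice, groups of 15, given a single oral dose (0.3, 1, 3, 10 or 30 mg/kg) in 20% HP-β-CD. Blood drawn at 0.5 h. Three mice per group sacrificed at 0.5, 1, 2, 4 or 7 h, and compound in plasma and liver measured by LC−MS. Values rounded to whole numbers.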

[12] = system: Cynomolgus monkey; assay: Upregulation of Tlr7 expression in cynomolgus monkey plasma at 3 mg/kg, po after 24 hrs by Fluidigm RT-qPCR analysis (reference value: 1.8); format: functional, Macaca fascicularis
[13] = system: Plasma; assay: Effect on cytokine profile in C57BL/6J mouse plasma assessed as IFNgamma levels at 3 mg/kg, po by multiplex assay; format: functional, organism-based
Method in brief: (§2)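 Single oral gavage in 20% HP-β-CD to healthy C57BL/6 mice, groups of 15 at 0.3, 1, 3, 10 or 30 mg/kg. Three mice per group sacrificed at 0.5, 1, 2, 4 or 7 h. Plasma and liver cytokines by multiplex, maximum level reported, rounded to nearest multiple of 5.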

[14] = Cmax in Sprague-Dawley rat liver at 10 mg/kg, po; format: ADME, organism-based; parameters: dose 10 mg/kg, route oral
Method in brief: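 Male Sprague-Dawley rats given 10 mg/kg po as a solution. Compound measured in portal vein, systemic plasma and liver. Cmax taken from concentration–time profiles.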

[15] = system: Cynomolgus monkey; assay: Activation of Kupffer cells in cynomolgus monkey liver at 30 mg/kg, po after 72 hrs by CD68 staining-based immunohistochemical analysis; format: functional, organism-based; details: Macaca fascicularis
Method in brief: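 Three 2.5-year-old male naive cynomolgus monkeys were dosed orally at 30 mg/kg and euthanized 72 h later. FFPE liver sections were stained for CD68 by IHC, alongside sections from unrelated control animals. Positive cells were counted over a 30 mm² area and expressed per mm². Statistics used a one-tailed t test with Welch correction.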

[16] = system: Plasma; assay: Effect on cytokine profile in C57BL/6J mouse plasma assessed as IL-12p70 levels at 0.3 mg/kg, po by multiplex assay (reference value: 560 pg/ml); format: functional; method in brief: as §2
[17] = system: Cynomolgus monkey; assay: Induction of IFNalpha levels in cynomolgus monkey plasma at 3 mg/kg, po after 24 hrs by ELISA; format: functional, Macaca fascicularis
Method in brief: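 Healthy cynomolgus monkeys given single oral doses of 1, 3, 9 and 30 mg/kg, with a 2-week wash-out planned between doses. Systemic cytokine levels in plasma were sampled at 0.5, 1, 2, 4, 9 and 24 h postdose.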

[18] = system: Cynomolgus monkey; assay: Induction of ISG response in cynomolgus monkey plasma assessed as upregulation of Mx1 mRNA expression at 9 mg/kg, po after 24 hrs by Fluidigm RT-qPCR analysis (reference value: 1); format: functional, Macaca fascicularis; method in brief: as §1
[19] = molecular target: Alpha-1A adrenergic receptor; assay: Inhibition of alpha-1A adrenergic receptor (unknown origin)
[20] = system: Liver; assay: Induction of IFNalpha levels in C57BL/6J mouse liver at 1 mg/kg, po by ELISA (reference value: 30 pg/g); format: functional
[21] = system: Plasma; assay: Effect on cytokine profile in C57BL/6J mouse plasma assessed as IFNgamma levels at 30 mg/kg, po by multiplex assay; format: functional; method in brief: as §2
[22] = system: Plasma; assay: Proinflammatory activity in C57BL/6J mouse plasma assessed as CXCL-1 levels at 1 mg/kg, po by multiplex assay (reference value: 230 pg/ml); format: functional
[23] = Protein binding in human plasma fraction at 5 uM after 4.5 hrs LC-MS/MS-based rapid equilibrium dialysis method; format: ADME, cell-free; details: read-out: PPB (converted)

SMILES: CCC[C@@H](CCO)Nc1nc(N)nc2c(F)cccc12
- Activity [1]: Active
- CC50 at 6 h [2]: > 24 µM
- microsomal CLint at 1 µM [3]: 8 µL/min/mg
- Activity [4]: inactive
- Activity [5]: 2455 pg/mL
- fold change (FC) [6]: 145
- Activity [7]: 2970 pg/mL
- fold change (FC) [8]: 2875
- Activity [9]: 535 pg/g
- Activity [10]: Non-Toxic
- Cmax [11]: 385 ng/g
- fold change (FC) [12]: 5.1
- Activity [13]: Below limit of detection
- Cmax [14]: 285 ng/g
- Activity [15]: Active
- Activity [16]: 470 pg/mL
- Activity [17]: >51200 pg/mL
- fold change (FC) [18]: 55
- IC50 [19]: > 10 µM
- Activity [20]: 215 pg/g
- Activity [21]: 1010 pg/mL
- Activity [22]: 2155 pg/mL
- fraction unbound at 4.5 h, 5 µM [23]: 0.34
